{"source": "ChEMBL document CHEMBL4351001", "about": "“2-Aminoimidazole-based antagonists of the 5-HT6 receptor - A new concept in aminergic GPCR ligand design” (Eur J Med Chem, 2019)", "key": {"[1]": {"molecular_target": "T1, 5-hydroxytryptamine receptor 1A (Homo sapiens, UniProt P08908)", "T1 sequence (P08908 whole entry)": "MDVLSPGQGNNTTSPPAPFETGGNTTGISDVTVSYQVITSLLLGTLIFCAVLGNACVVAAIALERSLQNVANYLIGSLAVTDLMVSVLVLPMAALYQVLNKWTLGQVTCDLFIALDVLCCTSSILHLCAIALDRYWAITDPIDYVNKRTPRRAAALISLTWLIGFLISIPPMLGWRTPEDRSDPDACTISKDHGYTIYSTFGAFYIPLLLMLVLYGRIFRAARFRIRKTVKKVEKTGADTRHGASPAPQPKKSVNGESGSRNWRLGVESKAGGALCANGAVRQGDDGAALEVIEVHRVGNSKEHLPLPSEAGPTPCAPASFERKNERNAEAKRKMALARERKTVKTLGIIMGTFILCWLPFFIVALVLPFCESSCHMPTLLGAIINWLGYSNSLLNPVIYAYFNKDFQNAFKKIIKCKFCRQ", "assay": "Displacement of [3H]-8-OH-DPAT from human 5HT1A receptor expressed in HEK293 cells incubated for 1 hr by liquid scintillation counter method", "assay_type": "cell-based", "conditions": "read-out: Ki", "outline": "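HEK293 cells stably expressing human 5-HT1AR; membranes in 50 mM Tris–HCl, 0.1 mM EDTA, 4 mM MgCl2, 10 μM pargyline, 0.1% ascorbate; incubated 1 h at room temperature, then filtered. Nonspecific binding defined with 10 μM 5-HT.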"}, "D(2) dopamine receptor": {"molecular_target": "D(2) dopamine receptor (Homo sapiens, UniProt P14416)", "sequence (P14416 whole entry)": "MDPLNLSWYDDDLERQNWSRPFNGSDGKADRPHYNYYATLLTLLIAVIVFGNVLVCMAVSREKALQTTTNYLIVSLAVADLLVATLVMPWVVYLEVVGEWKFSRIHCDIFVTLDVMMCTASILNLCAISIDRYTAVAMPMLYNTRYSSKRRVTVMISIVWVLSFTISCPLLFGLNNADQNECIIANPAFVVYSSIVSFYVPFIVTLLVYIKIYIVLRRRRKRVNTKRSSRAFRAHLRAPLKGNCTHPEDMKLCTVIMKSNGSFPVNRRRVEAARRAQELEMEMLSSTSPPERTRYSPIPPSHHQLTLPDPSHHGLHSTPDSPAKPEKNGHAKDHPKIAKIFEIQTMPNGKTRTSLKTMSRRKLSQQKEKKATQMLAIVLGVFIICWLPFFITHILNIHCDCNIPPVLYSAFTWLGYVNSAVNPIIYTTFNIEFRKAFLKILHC", "assay": "Displacement of [3H]-methylspiperone from human D2 long receptor expressed in HEK293 cells measured after 1 hr by liquid scintillation counter method", "assay_type": "cell-based", "outline": "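HEK293 membranes stably expressing human D2L receptor, incubated 1 h at 37°C, then filtered and retained radioactivity counted; (+)-butaclamol 1 μM defines nonspecific binding. Tested in triplicate at 7–8 concentrations (10⁻¹¹–10⁻⁴ M); Ki via Cheng-Prusoff, averaged over at least two independent experiments.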"}, "[2]": {"molecular_target": "5-hydroxytryptamine receptor 7 (Homo sapiens, UniProt P34969)", "sequence (P34969 whole entry)": "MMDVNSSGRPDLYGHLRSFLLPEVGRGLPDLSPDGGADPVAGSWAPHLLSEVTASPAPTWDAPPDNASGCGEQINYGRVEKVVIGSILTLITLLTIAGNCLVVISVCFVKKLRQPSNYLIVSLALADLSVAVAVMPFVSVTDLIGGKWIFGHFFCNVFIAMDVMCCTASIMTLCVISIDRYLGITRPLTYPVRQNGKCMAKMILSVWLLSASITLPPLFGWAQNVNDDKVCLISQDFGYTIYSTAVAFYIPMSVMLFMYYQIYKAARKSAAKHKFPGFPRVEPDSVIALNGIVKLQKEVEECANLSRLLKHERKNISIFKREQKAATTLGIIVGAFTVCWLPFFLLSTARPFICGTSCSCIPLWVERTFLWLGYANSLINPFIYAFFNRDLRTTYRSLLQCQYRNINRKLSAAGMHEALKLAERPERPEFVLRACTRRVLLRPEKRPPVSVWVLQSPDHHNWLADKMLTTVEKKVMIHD", "assay": "Displacement of [3H]-5-CT from human 5HT7 receptor expressed in HEK293 cells measured after 1 hr by liquid scintillation counter method", "assay_type": "cell-based", "conditions": "read-out: Ki"}, "HepG2": {"system": "HepG2", "assay": "Cytotoxicity against human HepG2 cells assessed as reduction in cell viability measured after 24 hrs by Prestoblue assay", "assay_type": "cell-based", "conditions": "HepG2, 24 h", "outline": "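HepG2 cells seeded at 2x10^4 per well in DMEM with 10% FBS, grown 24 h (37°C, 5% CO2), then exposed 24 h to 1, 10, 50 and 100 μM compound. Viability read with PrestoBlue (fluorescence); membrane damage by ToxiLight (luminescence).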"}, "[3]": {"molecular_target": "Histamine H1 receptor (Homo sapiens) (UniProt P35367)", "sequence (P35367 whole entry)": "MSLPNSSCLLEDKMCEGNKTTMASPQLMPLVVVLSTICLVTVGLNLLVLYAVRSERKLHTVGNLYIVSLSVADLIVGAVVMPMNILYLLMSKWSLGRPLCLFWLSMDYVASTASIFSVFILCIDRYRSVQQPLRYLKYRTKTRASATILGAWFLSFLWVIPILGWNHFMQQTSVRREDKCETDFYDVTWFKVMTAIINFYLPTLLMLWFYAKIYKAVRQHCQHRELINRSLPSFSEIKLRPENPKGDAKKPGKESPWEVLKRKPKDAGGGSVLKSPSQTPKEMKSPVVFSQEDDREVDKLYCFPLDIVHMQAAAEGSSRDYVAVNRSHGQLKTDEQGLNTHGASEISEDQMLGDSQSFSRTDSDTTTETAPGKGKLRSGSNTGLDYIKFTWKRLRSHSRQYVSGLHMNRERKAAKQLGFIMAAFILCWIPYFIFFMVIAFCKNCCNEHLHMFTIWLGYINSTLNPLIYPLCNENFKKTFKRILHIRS", "assay": "Displacement of [3H] pyrilamine from human recombinant H1 histamine receptor at 10^-6 M measured after 60 mins by scintillation counting method relative to control"}, "[4]": {"molecular_target": "Histamine H1 receptor (Homo sapiens) (UniProt P35367)", "assay": "Agonist activity at human recombinant H1 histamine receptor at 10^-5 M relative to control"}, "[5]": {"molecular_target": "T2, Muscarinic acetylcholine receptor M1 (Homo sapiens) (UniProt P11229)", "T2 sequence (whole entry)": "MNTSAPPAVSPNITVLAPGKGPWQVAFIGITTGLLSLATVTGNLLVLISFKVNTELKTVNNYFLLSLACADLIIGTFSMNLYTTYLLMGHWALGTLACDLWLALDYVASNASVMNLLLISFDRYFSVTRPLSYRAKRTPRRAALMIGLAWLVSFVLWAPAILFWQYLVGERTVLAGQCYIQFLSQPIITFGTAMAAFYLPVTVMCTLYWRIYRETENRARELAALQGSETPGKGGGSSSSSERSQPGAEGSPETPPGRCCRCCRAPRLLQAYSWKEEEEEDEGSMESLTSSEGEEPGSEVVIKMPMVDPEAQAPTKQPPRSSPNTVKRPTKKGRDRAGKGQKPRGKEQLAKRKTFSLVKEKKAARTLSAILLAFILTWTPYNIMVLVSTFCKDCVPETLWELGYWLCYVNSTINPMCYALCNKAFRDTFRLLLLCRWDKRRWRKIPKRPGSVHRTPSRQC", "assay": "Displacement of [3H] pirenzepine from human recombinant muscarinic M1 receptor at 10^-6 M measured after 60 mins by scintillation counter method relative to control"}, "[6]": {"molecular_target": "T3, 5-hydroxytryptamine receptor 2C (Homo sapiens) (UniProt P28335)", "T3 sequence (whole entry)": "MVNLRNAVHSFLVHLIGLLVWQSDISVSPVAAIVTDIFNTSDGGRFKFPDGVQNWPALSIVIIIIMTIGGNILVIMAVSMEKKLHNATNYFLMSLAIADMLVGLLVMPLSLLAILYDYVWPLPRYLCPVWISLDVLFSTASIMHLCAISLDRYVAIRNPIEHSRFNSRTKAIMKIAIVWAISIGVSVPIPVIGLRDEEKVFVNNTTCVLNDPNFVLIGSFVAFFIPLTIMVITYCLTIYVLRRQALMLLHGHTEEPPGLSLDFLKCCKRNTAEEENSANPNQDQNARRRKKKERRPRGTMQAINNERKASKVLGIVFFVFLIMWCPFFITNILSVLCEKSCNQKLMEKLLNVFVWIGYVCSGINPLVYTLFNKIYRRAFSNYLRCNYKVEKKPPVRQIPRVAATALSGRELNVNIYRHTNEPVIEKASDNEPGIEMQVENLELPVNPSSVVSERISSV", "assay": "Displacement of [3H]mesulergine from human recombinant 5HT2C serotonin receptor at 10^-6M incubated for 120 mins by scintillation counter method relative to control"}, "[7]": {"molecular_target": "T3, 5-hydroxytryptamine receptor 2C (Homo sapiens)", "assay": "Agonist activity at human 5HT2C serotonin receptor at 10^-5 M relative to control"}, "[8]": {"molecular_target": "T3, 5-hydroxytryptamine receptor 2C (Homo sapiens)", "assay": "Antagonist activity at human 5HT2C serotonin receptor at 10^-5 M relative to control", "parameters": "scale not given: the % may be the effect or the level left"}, "[9]": {"assay": "Solubility of compound in water", "assay_type": "physicochemical", "conditions": "water; read-out: solubility"}, "[10]": {"assay": "Acute oral toxicity in Wistar rat by OECD up and down test guideline method", "conditions": "in vivo", "outline": "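Female rats given a single oral dose under OECD Test Guideline No. 425 (Acute Oral Toxicity, Up-and-Down Procedure); acute toxicity class assigned.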"}, "Rattus norvegicus [11]": {"system": "Rattus norvegicus", "assay": "Reversal of scopolamine induced cognitive impairment impairment in Sprague-Dawley rat at 1 mg/kg, po pre treated for 2 hrs followed by scopolamine addition further treated for 30 mins and measured after 1 hr by novel object recognition test", "assay_type": "functional, organism-based", "outline": "(§1)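 Male Sprague–Dawley rats (~250 g); open-field habituation 5 min 24 h before test. Compounds p.o. 120 min and scopolamine 1.25 mg/kg i.p. 30 min before 3-min familiarization trial; 3-min recognition trial 1 h later. Exploration video-tracked; discrimination index computed; one-way ANOVA with Newman–Keuls; n = 9–10 per group; mean ± SEM.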"}, "Rattus norvegicus [12]": {"system": "Rattus norvegicus", "assay": "Reversal of scopolamine induced cognitive impairment in Sprague-Dawley rat assessed increase in discrimination index at 0.3 mg/kg, po cotreated with 0.3 mg/kg of donepezil pre treated for 2 hrs followed by scopolamine addition further treated for 30 mins and measured after 1 hr by novel object recognition test", "assay_type": "functional, organism-based", "outline": "as §1"}, "in vitro": {"assay": "in vitro", "conditions": "rat, microsomes"}}, "note": "Calls of active or inactive are those of the source. The calls are words filed in the database; no cut-off is given here."}
{"smiles": "Cc1nc(N)[nH]c1-c1cn(S(=O)(=O)c2cccc3ccccc23)c2ccccc12.Cl", "values": [{"measurement": "Ki", "setting": "[1]", "result": "> 10000", "unit": "nM"}, {"measurement": "Ki", "setting": "D(2) dopamine receptor", "result": 1170, "unit": "nM"}, {"measurement": "Ki", "setting": "[2]", "result": 2510, "unit": "nM"}, {"measurement": "IC50", "setting": "HepG2", "result": 15700, "unit": "nM"}, {"measurement": "inhibition", "setting": "[3]", "result": 70.1, "unit": "%"}, {"measurement": "Activity", "setting": "[4]", "result": -1.3, "unit": "%"}, {"measurement": "inhibition", "setting": "[5]", "result": -0.3, "unit": "%"}, {"measurement": "inhibition", "setting": "[6]", "result": 52.7, "unit": "%"}, {"measurement": "Activity", "setting": "[7]", "result": 21.3, "unit": "%"}, {"measurement": "Activity", "setting": "[8]", "result": 50.3, "unit": "%"}, {"measurement": "solubility", "setting": "[9]", "result": "1000 to 10000", "unit": "µg/mL"}, {"measurement": "LD50", "setting": "[10]", "result": "> 2000", "unit": "mg/kg"}, {"measurement": "Activity", "setting": "Rattus norvegicus [11]", "result": "Active"}, {"measurement": "Activity", "setting": "Rattus norvegicus [12]", "result": "Active"}, {"measurement": "half-life", "setting": "in vitro", "result": 23, "unit": "min"}]}
